# Data: ChEMBL document CHEMBL5303300, “EUbOPEN Chemogenomics Library - Multiplex” (2023)
# Several values for one entry are separate records, joined by “and”; a condition that tells them apart may be missing. Equal values may be shown once.
# What was measured:
# HEK-293T = assay: Multiplex assay against HEK293T; type: toxicity, cell-based; conditions: human, number of replicates 2
# In short: (§1)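 Live cells were stained at seeding with Hoechst33342, BioTracker Green Microtubule Cytoskeleton Dye, MitoTracker Red and Annexin V Alexa Fluor 680. Following compound addition, they were imaged on a CQ1 microscope at 37°C and 5% CO2 and gated by CellPathfinder machine learning into Hoechst high-intensity objects or normal cells, with normal cells split into healthy, pyknosed or fragmented nuclei and pyknosed cells into mitotic or apoptotic. Tubulin, mitochondrial-mass and membrane-permeability phenotypes are per cents of healthy-nucleus cells.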
# U2OS = assay: Multiplex assay against U2OS; type: toxicity, cell-based; conditions: human, number of replicates 2; in short: as §1
# [1] = 24 h, 1 µM, compound concentration 1 uM
# [2] = 24 h, 10 µM, compound concentration 10 uM
# [3] = 48 h, 1 µM, compound concentration 1 uM
# [4] = 48 h, 10 µM, compound concentration 10 uM
# [5] = 12 h, 1 µM, compound concentration 1 uM
# [6] = 12 h, 10 µM, compound concentration 10 uM
smiles,measurement,setting,value
CCc1ncnc(N2CCN(C(C)=O)CC2)c1C#Cc1ccc(N)nc1.Cl.Cl,Population Normal (%),HEK-293T; [1],84% and 76%
same,Population Pyknosed Nuclei (%),HEK-293T; [1],12% and 14%
same,Population Tubulin-Different-Phenotype (%),HEK-293T; [1],68% and 67%
same,Total Cell Count,HEK-293T; [1],305 and 394
same,Population Apoptotic (%),HEK-293T; [2],72% and 60%
same,Population Fragmented Nuclei (%),HEK-293T; [2],3% and 6%
same,Population Healthy Nuclei (%),HEK-293T; [2],78% and 74%
same,Population Hoechst High Intensity Objects (%),HEK-293T; [2],14%
same,Population Membrane Permeable-Phenotype (%),HEK-293T; [2],2% and 1%
same,Population Mitochondria Different-Phenotype (%),HEK-293T; [2],57% and 64%
same,Population Mitotic Cells (%),HEK-293T; [2],27% and 39%
same,Population Normal (%),HEK-293T; [2],85%
same,Population Pyknosed Nuclei (%),HEK-293T; [2],18%
same,Population Tubulin-Different-Phenotype (%),HEK-293T; [2],79% and 82%
same,Total Cell Count,HEK-293T; [2],233 and 255
same,Population Apoptotic (%),HEK-293T; [3],71% and 74%
same,Population Fragmented Nuclei (%),HEK-293T; [3],14% and 9%
same,Population Healthy Nuclei (%),HEK-293T; [3],63% and 76%
same,Population Hoechst High Intensity Objects (%),HEK-293T; [3],20% and 31%
same,Population Membrane Permeable-Phenotype (%),HEK-293T; [3],1% and 3%
same,Population Mitochondria Different-Phenotype (%),HEK-293T; [3],37% and 25%
same,Population Mitotic Cells (%),HEK-293T; [3],28% and 25%
same,Population Normal (%),HEK-293T; [3],79% and 68%
same,Population Pyknosed Nuclei (%),HEK-293T; [3],21% and 14%
same,Population Tubulin-Different-Phenotype (%),HEK-293T; [3],72% and 67%
same,Total Cell Count,HEK-293T; [3],307 and 445
same,Population Apoptotic (%),HEK-293T; [4],65% and 57%
same,Population Fragmented Nuclei (%),HEK-293T; [4],7%
same,Population Healthy Nuclei (%),HEK-293T; [4],72% and 73%
same,Population Hoechst High Intensity Objects (%),HEK-293T; [4],23% and 14%
same,Population Membrane Permeable-Phenotype (%),HEK-293T; [4],0%
same,Population Mitochondria Different-Phenotype (%),HEK-293T; [4],46% and 63%
same,Population Mitotic Cells (%),HEK-293T; [4],34% and 42%
same,Population Normal (%),HEK-293T; [4],76% and 85%
same,Population Pyknosed Nuclei (%),HEK-293T; [4],20% and 19%
same,Population Tubulin-Different-Phenotype (%),HEK-293T; [4],80% and 73%
same,Total Cell Count,HEK-293T; [4],260 and 244
same,Population Apoptotic (%),U2OS; [5],100% and 70%
same,Population Fragmented Nuclei (%),U2OS; [5],19% and 10%
same,Population Healthy Nuclei (%),U2OS; [5],69% and 80%
same,Population Hoechst High Intensity Objects (%),U2OS; [5],0%
same,Population Membrane Permeable-Phenotype (%),U2OS; [5],0%
same,Population Mitochondria Different-Phenotype (%),U2OS; [5],0%
same,Population Normal (%),U2OS; [5],100%
same,Population Pyknosed Nuclei (%),U2OS; [5],11% and 9%
same,Population Tubulin-Different-Phenotype (%),U2OS; [5],55% and 90%
same,Population Apoptotic (%),U2OS; [6],50% and 55%
same,Population Fragmented Nuclei (%),U2OS; [6],18% and 10%
same,Population Healthy Nuclei (%),U2OS; [6],72%
same,Population Hoechst High Intensity Objects (%),U2OS; [6],0%
same,Population Membrane Permeable-Phenotype (%),U2OS; [6],4% and 3%
same,Population Mitochondria Different-Phenotype (%),U2OS; [6],2% and 4%
same,Population Mitotic Cells (%),U2OS; [6],50% and 44%
same,Population Normal (%),U2OS; [6],100% and 99%
same,Population Pyknosed Nuclei (%),U2OS; [6],9% and 17%
same,Population Tubulin-Different-Phenotype (%),U2OS; [6],87% and 58%
same,Population Apoptotic (%),U2OS; [1],55% and 56%
same,Population Fragmented Nuclei (%),U2OS; [1],9% and 7%
same,Population Healthy Nuclei (%),U2OS; [1],75% and 82%
same,Population Hoechst High Intensity Objects (%),U2OS; [1],0%
same,Population Membrane Permeable-Phenotype (%),U2OS; [1],2% and 0%
same,Population Mitochondria Different-Phenotype (%),U2OS; [1],2% and 0%
same,Population Mitotic Cells (%),U2OS; [1],44% and 43%
same,Population Normal (%),U2OS; [1],100% and 99%
same,Population Pyknosed Nuclei (%),U2OS; [1],14% and 10%
same,Population Tubulin-Different-Phenotype (%),U2OS; [1],72% and 90%
same,Population Apoptotic (%),U2OS; [2],40% and 73%
same,Population Fragmented Nuclei (%),U2OS; [2],16% and 12%
same,Population Healthy Nuclei (%),U2OS; [2],67% and 71%
same,Population Hoechst High Intensity Objects (%),U2OS; [2],0%
same,Population Membrane Permeable-Phenotype (%),U2OS; [2],4% and 2%
same,Population Mitochondria Different-Phenotype (%),U2OS; [2],2% and 5%
same,Population Mitotic Cells (%),U2OS; [2],60% and 26%
same,Population Normal (%),U2OS; [2],100% and 99%
same,Population Pyknosed Nuclei (%),U2OS; [2],16%
same,Population Tubulin-Different-Phenotype (%),U2OS; [2],88% and 60%
same,Population Apoptotic (%),U2OS; [3],77% and 69%
same,Population Healthy Nuclei (%),U2OS; [3],72% and 82%
same,Population Hoechst High Intensity Objects (%),U2OS; [3],0%
same,Population Membrane Permeable-Phenotype (%),U2OS; [3],0% and 2%
same,Population Mitochondria Different-Phenotype (%),U2OS; [3],0%
same,Population Mitotic Cells (%),U2OS; [3],22% and 30%
same,Population Normal (%),U2OS; [3],100%
same,Population Pyknosed Nuclei (%),U2OS; [3],12% and 13%
same,Population Tubulin-Different-Phenotype (%),U2OS; [3],75% and 93%
same,Population Apoptotic (%),U2OS; [4],70% and 84%
same,Population Fragmented Nuclei (%),U2OS; [4],16% and 6%
same,Population Healthy Nuclei (%),U2OS; [4],32% and 66%
same,Population Hoechst High Intensity Objects (%),U2OS; [4],0%
same,Population Membrane Permeable-Phenotype (%),U2OS; [4],5% and 4%
same,Population Mitochondria Different-Phenotype (%),U2OS; [4],5% and 8%
same,Population Mitotic Cells (%),U2OS; [4],30% and 15%
same,Population Normal (%),U2OS; [4],100%
same,Population Pyknosed Nuclei (%),U2OS; [4],50% and 27%
same,Population Tubulin-Different-Phenotype (%),U2OS; [4],89% and 72%
